One assay relates to M14. Briefly: Antiproliferative activity against M14 melanoma cancer cells. Format: functional. To be noted: Homo sapiens.
Assay [1] concerns A2058. The assay is described as follows: Apoptotic effect on A2058 cells by measuring hypodiploid DNA content after 18 hrs exposure to 5 uM. Type of assay: functional, Homo sapiens. The method in brief: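 A2058 human melanoma cells kept at 37 °C in 5% CO2 and passaged with 5 mM EDTA. Exposed to agent at 5 μM for 18 h, trypsinized, fixed 30 min in ice-cold 70% ethanol, and treated with RNase A (1 mg/mL) at 37 °C for 30 min. Stained with PI for 30 min at room temperature in the dark. DNA content read by flow cytometry on 10 000 events, reported as the percentage of cells in the sub-G1 region.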

The subject of the next assay is RXF 393. The assay is described as follows: Antiproliferative activity against RXF393 Renal cancer cells. Format: functional. To be noted: Homo sapiens.
In another assay the test system is UACC-62. Briefly: Antiproliferative activity against UACC62 melanoma cancer cells. Type of assay: functional. To be noted: Homo sapiens.
Another assay has as its system SN12C. The assay is described as follows: Antiproliferative activity against SN12C Renal cancer cells. Type of assay: functional. To be noted: Homo sapiens.
The test system of the next assay is Nucleic Acid. Briefly: Inhibition of cleavage activity of restriction endonuclease BamH1. Type of assay: nucleic-acid assay. The gist of the method: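 pBR322 plasmid DNA (0.5 μg) preincubated with compound at 5 μM in restriction buffer pH 7.5 plus BSA 0.1 mg/mL, 37 °C for 1 h. Excess BamHI (20 units) then added, 37 °C for a further 1 h, stopped at 65 °C for 20 min. Products run on 1.0% agarose in TAE at 100 V for 2 h and stained with ethidium bromide. Supercoiled/open-circular and fully linearized DNA run as controls.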

In another assay the test system is SF-268. The assay is described as follows: Antiproliferative activity against SF268 CNS cancer cells. Format: functional. To be noted: Homo sapiens.
The subject of assay [2] is A2058. Briefly: Accumulation of A2058 cells in S phase as a measure for cell cycle arrest at 4 uM. Type of assay: functional, Homo sapiens. The method in brief:
(§1)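 Human melanoma A2058 cells exposed to graded concentrations (0–4 μM) for 24 h, DMSO as control. Cells collected by trypsinization, fixed in ice-cold 70% ethanol 30 min, treated with 1 mg/mL RNase A at 37 °C 30 min, then stained with propidium iodide/citrate/Triton X-100 at room temperature 30 min in the dark. DNA content of 10 000 events read by flow cytometry; G1, S and G2/M fractions gated from histograms.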

In assay [3] the test system is A2058. Briefly: Accumulation of A2058 cells in G1 phase as a measure for cell cycle arrest at 2 uM. Type of assay: functional, Homo sapiens. The gist of the method: as §1
Assay [4] has as its system A2058. The assay is described as follows: Accumulation of A2058 cells in G2/M phase as a measure for cell cycle arrest at 2 uM. Type of assay: functional, Homo sapiens. The gist of the method: as §1
Assay [5] relates to A2058. Briefly: Accumulation of A2058 cells in G2/M phase as a measure for cell cycle arrest at 1 uM. Format: functional, Homo sapiens. The gist of the method:
as §1

Assay [6] relates to A2058. The assay is described as follows: Accumulation of A2058 cells in G1 phase as a measure for cell cycle arrest at 4 uM. Type of assay: functional, Homo sapiens. The method in brief:
as §1

The test system of assay [7] is A2058. The assay is described as follows: Accumulation of A2058 cells in G1 phase as a measure for cell cycle arrest at 1 uM. Format: functional, Homo sapiens. The gist of the method:
as §1

The test system of assay [8] is A2058. The assay is described as follows: Accumulation of A2058 cells in G2/M phase as a measure for cell cycle arrest at 4 uM. Type of assay: functional, Homo sapiens. The gist of the method:
as §1

Assay [9] deals with A2058. Briefly: Accumulation of A2058 cells in S phase as a measure for cell cycle arrest at 1 uM. Type of assay: functional, Homo sapiens. The method in brief:
as §1

For assay [10], the system named is A2058. Briefly: Accumulation of A2058 cells in S phase as a measure for cell cycle arrest at 2 uM. Format: functional, Homo sapiens. The gist of the method:
as §1

Assay [11] relates to A2058. Briefly: Apoptotic effect on A2058 cells by propidium iodide staining and Annexin V-FITC conjugate at 2 uM. Type of assay: functional, cell-based. Conditions: Homo sapiens. The method in brief: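 A2058 cells given graded concentrations for 24 h, then 10^6 cells per sample labelled with annexin V–FITC together with propidium iodide and analysed by two-parameter flow cytometry. Percentage of annexin V-positive cells reported per concentration.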

The source made the active and inactive calls. No cut-off for these calls is given here.

In the case of `COc1cc2c(cc1OCCCNC(=O)c1cc3ccccc3[nH]1)N=C[C@@H]1CCCN1C2=O`, the GI50 (as a rule, the concentration giving 50% growth inhibition) came to 173 nM in the assay on M14; 25 nM in the assay on RXF 393; 203 nM in the assay with UACC-62; 410 nM in the assay with SN12C; 27 nM in the assay with SF-268. In addition, in the assay on A2058 [1], the Activity is 46.8%. Also, the result with Nucleic Acid was Active.

`COc1cc2c(cc1OCCCCCNC(=O)c1cc3ccccc3[nH]1)N=C[C@@H]1CCCN1C2=O` yielded an Activity with A2058 [1] of 2.9%.

As to `COc1cc2c(cc1O)N=C[C@@H]1CCCN1C2=O`, the Activity in the assay with A2058 [1] is given as 45%.

On to `COc1cc2c(cc1OCCCCCCNC(=O)c1cc3ccccc3[nH]1)N=C[C@@H]1CCCN1C2=O`, for which the Activity is given as 42.8% with A2058 [2]; 25.7% with A2058 [3]; 47.7% with A2058 [4]; 42.5% in the assay with A2058 [5]; 29.2% with A2058 [6]; 41.1% with A2058 [7]. Besides, the Activity in the assay on A2058 [8] was 12.5%; with A2058 [1] it was 50.6%; in the assay on A2058 [9], 15.2%; in the assay on A2058 [10], 25.2%. Moreover, the outcome in the assay on Nucleic Acid and with A2058 [11] was Active.

In the case of `COc1cc2c(cc1OC(=O)c1cc3ccccc3[nH]1)N=C[C@@H]1CCCN1C2=O`, the GI50 with M14 turned out to be 162 nM; in the assay with UACC-62, 290 nM; in the assay with SN12C it was 210 nM. In the assay with A2058 [1], this molecule registered an Activity of 38.5%.

Molecule `COc1cc2c(cc1OCCCCNC(=O)c1cc3ccccc3[nH]1)N=C[C@@H]1CCCN1C2=O` displayed an Activity in the assay on A2058 [1] of 46.8%. Further, the outcome in the assay with Nucleic Acid was Active.

The values above are taken from ChEMBL document CHEMBL1138123, “Design, synthesis, and biological evaluation of pyrrolo[2,1-c][1,4]benzodiazepine and indole conjugates as anticancer agents” (2006).
